From ChEMBL document CHEMBL1123819, “Synthesis and antifungal activity of a series of novel 1,2-disubstituted propenones” (1987)
Converted amounts (≈) assume the structure as drawn.

Columns and labels:
Format in all cases: functional
Trichophyton benhamiae = assay: Antifungal activity against Trichophyton asteroides was determined in vitro
Outline: (§1)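 Broth microdilution in Sabouraud's glucose broth; MIC read as the fungistatic end point. Final inocula were 1 × 10^5 cells/mL for the yeast and 1 × 10^5 conidia/mL for the mould and the dermatophyte.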

Candida albicans [1] = assay: (§2) Antifungal activity against Candida albicans was determined in vitro; outline: as §1
Aspergillus fumigatus = assay: Antifungal activity against Aspergillus fumigatus was determined in vitro; outline: as §1
Candida albicans [2] = assay: as §2; remark: listed apart in the source
Outline: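 MIC by broth microdilution in microtiter plates. Final inoculum 1 × 10^5 yeast cells per mL of Sabouraud's glucose broth. Fungistatic activity was assessed.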

SMILES | MIC (Trichophyton benhamiae) | MIC (Candida albicans [1]) | MIC (Aspergillus fumigatus) | MIC (Candida albicans [2])
O=C(/C(=C/c1ccc(F)cc1)n1ccccc1=O)c1ccc(Cl)cc1 | 12.5 µg/mL (≈ 35.3 µM) | > 100 µg/mL | > 100 µg/mL | –
C=C(C(=O)c1ccc(Cl)cc1)n1ncc2ccccc2c1=O | 1.6 µg/mL (≈ 5.15 µM) | 0.8 µg/mL (≈ 2.57 µM) | 6.3 µg/mL (≈ 20.3 µM) | –
C=C(C(=O)c1ccc(Cl)cc1Cl)n1ccccc1=O | 0.8 µg/mL (≈ 2.72 µM) | 0.8 µg/mL (≈ 2.72 µM) | 25 µg/mL (≈ 85 µM) | –
C=C(C(=O)c1ccco1)n1cncn1 | 3.1 µg/mL (≈ 16.4 µM) | 0.8 µg/mL (≈ 4.23 µM) | 6.3 µg/mL (≈ 33.3 µM) | –
C=C(C(=O)c1ccccc1OC)n1ccccc1=O | 1.6 µg/mL (≈ 6.27 µM) | 3.1 µg/mL (≈ 12.1 µM) | > 100 µg/mL | –
C=C(CN(C)C)C(=O)c1ccc(Cl)cc1 | 6.3 µg/mL (≈ 28.2 µM) | 12.5 µg/mL (≈ 55.9 µM) | 12.5 µg/mL (≈ 55.9 µM) | –
C=C(C(=O)c1ccc(Cl)cc1)n1c(=O)ccc2ccccc21 | 0.2 µg/mL (≈ 0.646 µM) | 3.1 µg/mL (≈ 10 µM) | 1.6 µg/mL (≈ 5.17 µM) | –
C=C(Cn1cccn1)C(=O)c1ccc(-c2ccccc2)cc1 | 0.8 µg/mL (≈ 2.77 µM) | 6.3 µg/mL (≈ 21.8 µM) | 12.5 µg/mL (≈ 43.4 µM) | –
C=C(C(=O)c1ccc(Cl)cc1)n1cc(C)ccc1=O | 0.8 µg/mL (≈ 2.92 µM) | 0.8 µg/mL (≈ 2.92 µM) | 3.1 µg/mL (≈ 11.3 µM) | –
COCC(C(=O)c1ccc(OC)cc1)n1cncn1 (stereo unspecified) | 3.1 µg/mL (≈ 11.9 µM) | 3.1 µg/mL (≈ 11.9 µM) | 100 µg/mL (≈ 383 µM) | –
C=C(C(=O)c1ccc(Cl)cc1)N1C(=O)C=NC(=O)C1C (stereo unspecified) | 3.1 µg/mL (≈ 10.7 µM) | 6.3 µg/mL (≈ 21.7 µM) | 6.3 µg/mL (≈ 21.7 µM) | –
C=C(C(=O)c1ccc(F)cc1)c1ccc(Cl)cc1Cl | 0.4 µg/mL (≈ 1.36 µM) | 3.1 µg/mL (≈ 10.5 µM) | 12.5 µg/mL (≈ 42.4 µM) | –
C=C(Cn1ccccc1=O)C(=O)c1ccc(OC)cc1 | 6.3 µg/mL (≈ 23.4 µM) | 25 µg/mL (≈ 92.8 µM) | 100 µg/mL (≈ 371 µM) | –
C=C(C(=O)c1ccc(Cl)cc1)n1cncn1 | 1.6 µg/mL (≈ 6.85 µM) | 0.2 µg/mL (≈ 0.856 µM) | 6.3 µg/mL (≈ 27 µM) | –
C=C(C(=O)c1ccc(C#N)cc1)n1cncn1 | 6.3 µg/mL (≈ 28.1 µM) | 1.6 µg/mL (≈ 7.14 µM) | 25 µg/mL (≈ 111 µM) | –
C=C(C(=O)c1ccc(C(=O)OC)cc1)n1ccccc1=O | 3.1 µg/mL (≈ 10.9 µM) | 3.1 µg/mL (≈ 10.9 µM) | 50 µg/mL (≈ 177 µM) | –
C=C(C(C)=O)n1cncn1 | 3.1 µg/mL (≈ 22.6 µM) | 12.5 µg/mL (≈ 91.1 µM) | 25 µg/mL (≈ 182 µM) | –
C=C(C(=O)c1ccc(OC)cc1)n1cncn1 | 0.8 µg/mL (≈ 3.49 µM) | 0.8 µg/mL (≈ 3.49 µM) | 12.5 µg/mL (≈ 54.5 µM) | –
C=C(C(=O)c1cccs1)c1ccc(Cl)cc1 | 0.1 µg/mL (≈ 0.402 µM) | 3.1 µg/mL (≈ 12.5 µM) | 3.1 µg/mL (≈ 12.5 µM) | –
C=C(C(=O)c1cccs1)n1cncn1 | 1.6 µg/mL (≈ 7.8 µM) | 0.4 µg/mL (≈ 1.95 µM) | 6.3 µg/mL (≈ 30.7 µM) | –
CC(C(=O)c1ccc(Cl)cc1)n1ccccc1=O (stereo unspecified) | > 100 µg/mL | > 100 µg/mL | > 100 µg/mL | –

SMILES | MIC (Trichophyton benhamiae) | MIC (Candida albicans [1]) | MIC (Aspergillus fumigatus) | MIC (Candida albicans [2])
C=C(C(=O)c1ccc(Cl)cc1Cl)n1cccn1 | 1.6 µg/mL (≈ 5.99 µM) | 0.8 µg/mL (≈ 2.99 µM) | 25 µg/mL (≈ 93.6 µM) | –
C=C(C(=O)c1ccc(Cl)cc1)n1c(=O)n(C)c2ccccc21 | 0.4 µg/mL (≈ 1.28 µM) | 1.6 µg/mL (≈ 5.12 µM) | 1.6 µg/mL (≈ 5.12 µM) | –
C=C(C(=O)c1ccc(-c2ccccc2)cc1)n1cncn1 | 0.2 µg/mL (≈ 0.726 µM) | 0.4 µg/mL (≈ 1.45 µM) | 3.1 µg/mL (≈ 11.3 µM) | –
C=C(Cn1cncn1)C(=O)c1ccc(OC)cc1 | 6.3 µg/mL (≈ 25.9 µM) | 12.5 µg/mL (≈ 51.4 µM) | > 100 µg/mL | –
C=C(C(=O)C(C)(C)C)n1cncn1 | 6.3 µg/mL (≈ 35.2 µM) | 0.4 µg/mL (≈ 2.23 µM) | 6.3 µg/mL (≈ 35.2 µM) | –
O=C(c1ccc(Cl)cc1)C(CO)n1cnc2ccccc2c1=O (stereo unspecified) | 0.8 µg/mL (≈ 2.43 µM) | 0.8 µg/mL (≈ 2.43 µM) | 6.3 µg/mL (≈ 19.2 µM) | –
C=C(Cn1c(=O)ccc2ccccc21)C(=O)c1ccc(Cl)cc1 | 3.1 µg/mL (≈ 9.57 µM) | 25 µg/mL (≈ 77.2 µM) | 100 µg/mL (≈ 309 µM) | –
C=C(Cn1ccccc1=O)C(=O)c1ccc(Cl)cc1 | 0.8 µg/mL (≈ 2.92 µM) | 1.6 µg/mL (≈ 5.85 µM) | 25 µg/mL (≈ 91.3 µM) | –
C=C(C(=O)N1CCOCC1)c1ccc(Cl)cc1Cl | > 100 µg/mL | > 100 µg/mL | > 100 µg/mL | –
C=C(C(=O)c1ccc(OC)cc1)n1cnc2ccccc2c1=O | 0.4 µg/mL (≈ 1.31 µM) | 1.6 µg/mL (≈ 5.22 µM) | 6.3 µg/mL (≈ 20.6 µM) | –
C=C(C(=O)c1cccs1)c1ccccc1 | 0.2 µg/mL (≈ 0.933 µM) | 1.6 µg/mL (≈ 7.47 µM) | 1.6 µg/mL (≈ 7.47 µM) | –
CC/C=C(\C(=O)c1ccc(Cl)cc1)n1ccccc1=O | 25 µg/mL (≈ 86.9 µM) | > 100 µg/mL | > 100 µg/mL | –
C=C(C(=O)c1ccc(Cl)cc1)n1cnccc1=O | 1.6 µg/mL (≈ 6.14 µM) | 0.4 µg/mL (≈ 1.53 µM) | 3.1 µg/mL (≈ 11.9 µM) | –
C=C(C(=O)c1ccc(Cl)cc1)n1cc(C(=O)OC)ccc1=O | 0.8 µg/mL (≈ 2.52 µM) | 0.8 µg/mL (≈ 2.52 µM) | 3.1 µg/mL (≈ 9.76 µM) | –
C=C(C(=O)c1ccc(Cl)cc1Cl)c1ccc(Cl)cc1Cl | 0.4 µg/mL (≈ 1.16 µM) | 6.3 µg/mL (≈ 18.2 µM) | > 100 µg/mL | –
C=C(Cc1ccccc1)C(=O)c1cccs1 | 6.3 µg/mL (≈ 27.6 µM) | > 100 µg/mL | 100 µg/mL (≈ 438 µM) | –
C=C(Cn1cncn1)C(=O)c1ccc(-c2ccccc2)cc1 | 0.4 µg/mL (≈ 1.38 µM) | 1.6 µg/mL (≈ 5.53 µM) | 12.5 µg/mL (≈ 43.2 µM) | –
C=C(C(=O)c1ccc(Cl)cc1)n1ccccc1=O | 0.8 µg/mL (≈ 3.08 µM) | 1.6 µg/mL (≈ 6.16 µM) | 2.5 µg/mL (≈ 9.63 µM) | –
C=C(Cn1cncn1)C(=O)c1ccc(Cl)cc1 | 1.6 µg/mL (≈ 6.46 µM) | 0.4 µg/mL (≈ 1.61 µM) | 12.5 µg/mL (≈ 50.5 µM) | –
C=C(C(=O)c1ccccc1)n1ccccc1=O | 1.6 µg/mL (≈ 7.1 µM) | 6.3 µg/mL (≈ 28 µM) | 50 µg/mL (≈ 222 µM) | –
C=C(Cn1ccccc1=O)C(=O)c1ccc(-c2ccccc2)cc1 | 0.8 µg/mL (≈ 2.54 µM) | 6.3 µg/mL (≈ 20 µM) | 50 µg/mL (≈ 159 µM) | –

SMILES | MIC (Trichophyton benhamiae) | MIC (Candida albicans [1]) | MIC (Aspergillus fumigatus) | MIC (Candida albicans [2])
C=C(C(=O)c1ccc(-c2ccccc2)cc1)n1ccccc1=O | 0.4 µg/mL (≈ 1.33 µM) | 0.8 µg/mL (≈ 2.65 µM) | 12.5 µg/mL (≈ 41.5 µM) | –
C=C(C(=O)c1ccc(Cl)cc1)n1cc(Cl)ccc1=O | 0.8 µg/mL (≈ 2.72 µM) | 0.8 µg/mL (≈ 2.72 µM) | 3.1 µg/mL (≈ 10.5 µM) | –
C=C(C(=O)C(C)(C)C)n1ccccc1=O | 6.3 µg/mL (≈ 30.7 µM) | 50 µg/mL (≈ 244 µM) | > 100 µg/mL | –
C=C(Cn1ccccc1=O)C(=O)c1ccsc1 | 6.3 µg/mL (≈ 25.7 µM) | 50 µg/mL (≈ 204 µM) | 50 µg/mL (≈ 204 µM) | –
C=C(C(=O)c1ccc(Cl)cc1)n1cnc2ccccc2c1=O | 0.1 µg/mL (≈ 0.322 µM) | 0.1 µg/mL (≈ 0.322 µM) | 0.4 µg/mL (≈ 1.29 µM) | –
C=C(C(=O)c1ccc(-c2ccccc2)cc1)n1cnc2ccccc2c1=O | 25 µg/mL (≈ 70.9 µM) | > 100 µg/mL | > 100 µg/mL | –
C=C(C(=O)c1ccc(C)cc1)n1cncn1 | 0.8 µg/mL (≈ 3.75 µM) | 0.2 µg/mL (≈ 0.938 µM) | 6.3 µg/mL (≈ 29.5 µM) | –
C=C(C)C(=O)c1ccco1 | 1.6 µg/mL (≈ 11.8 µM) | 25 µg/mL (≈ 184 µM) | 25 µg/mL (≈ 184 µM) | –
C=C(Cn1cnc2ccccc2c1=O)C(=O)c1ccc(Cl)cc1 | 3.1 µg/mL (≈ 9.55 µM) | 3.1 µg/mL (≈ 9.55 µM) | 6.3 µg/mL (≈ 19.4 µM) | –
C=C(C(=O)Nc1ccc(Cl)cc1)c1ccc(Cl)cc1Cl | > 100 µg/mL | > 100 µg/mL | > 100 µg/mL | –
COc1ccc(C(=O)C(CO)n2cncn2)cc1 (stereo unspecified) | 3.1 µg/mL (≈ 12.5 µM) | 3.1 µg/mL (≈ 12.5 µM) | 100 µg/mL (≈ 404 µM) | –
C=C(C(=O)c1ccc(F)cc1)n1cncn1 | 0.8 µg/mL (≈ 3.68 µM) | 0.4 µg/mL (≈ 1.84 µM) | 6.3 µg/mL (≈ 29 µM) | –
C=C(C(=O)c1ccc(Cl)cc1)N1CC(=O)N=CC1=O | 12.5 µg/mL (≈ 45.2 µM) | 12.5 µg/mL (≈ 45.2 µM) | > 100 µg/mL | –
C=C(C(=O)c1ccccc1)n1cc(Cl)ccc1=O | 3.1 µg/mL (≈ 11.9 µM) | 6.3 µg/mL (≈ 24.3 µM) | 25 µg/mL (≈ 96.3 µM) | –
C=C(C(=O)c1ccc(Cl)cc1)n1c(O)nc2ccccc21 | 3.1 µg/mL (≈ 10.4 µM) | 6.3 µg/mL (≈ 21.1 µM) | 12.5 µg/mL (≈ 41.8 µM) | –
C=C(Cn1cncn1)C(=O)c1ccsc1 | 6.3 µg/mL (≈ 28.7 µM) | 12.5 µg/mL (≈ 57 µM) | 100 µg/mL (≈ 456 µM) | –
Clc1ccccc1C(c1ccccc1)(c1ccccc1)n1ccnc1 [CLOTRIMAZOLE] | 0.1 µg/mL (≈ 0.29 µM) | 1.6 µg/mL (≈ 4.64 µM) | 1.6 µg/mL (≈ 4.64 µM) | –
C=C(c1ccccc1OCc1cccc(Cl)c1)n1ccnc1 [CROCONAZOLE] | 0.1 µg/mL (≈ 0.322 µM) | – | 3.1 µg/mL (≈ 9.97 µM) | 3.1 µg/mL (≈ 9.97 µM)
Clc1ccc(COC(Cn2ccnc2)c2ccc(Cl)cc2Cl)cc1 (stereo unspecified) [ECONAZOLE] | 0.1 µg/mL (≈ 0.262 µM) | 3.1 µg/mL (≈ 8.12 µM) | 3.1 µg/mL (≈ 8.12 µM) | –
Clc1ccc(COC(Cn2ccnc2)c2ccc(Cl)cc2Cl)c(Cl)c1 (stereo unspecified) [MICONAZOLE] | 0.1 µg/mL (≈ 0.24 µM) | 3.1 µg/mL (≈ 7.45 µM) | 6.3 µg/mL (≈ 15.1 µM) | –
